The results in this text go back to ChEMBL document CHEMBL1147437, “Omega-carboxypyridyl substituted ureas as Raf kinase inhibitors: SAR of the amide substituent” (Bioorg Med Chem Lett, 2004).

The target in data set [1] is RAF proto-oncogene serine/threonine-protein kinase (Homo sapiens, UniProt P04049). Description: Inhibitory activity against human Raf-1 kinase. An outline of the steps: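 EE-tagged c-Raf and Mek made in baculovirus-infected Sf-9 cells, immuno-affinity purified. Raf (4 μg/mL) with Mek substrate (20 μg/mL) in 200 mM Tris pH 8.2, 100 mM NaCl, 20 mM 2-mercaptoethanol; compound added before starting with 10 μM γ-[³³P]ATP stock. 32 °C, 25 min; phosphocellulose filter capture, scintillation count.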
Sequence of RAF proto-oncogene serine/threonine-protein kinase (P04049 whole entry): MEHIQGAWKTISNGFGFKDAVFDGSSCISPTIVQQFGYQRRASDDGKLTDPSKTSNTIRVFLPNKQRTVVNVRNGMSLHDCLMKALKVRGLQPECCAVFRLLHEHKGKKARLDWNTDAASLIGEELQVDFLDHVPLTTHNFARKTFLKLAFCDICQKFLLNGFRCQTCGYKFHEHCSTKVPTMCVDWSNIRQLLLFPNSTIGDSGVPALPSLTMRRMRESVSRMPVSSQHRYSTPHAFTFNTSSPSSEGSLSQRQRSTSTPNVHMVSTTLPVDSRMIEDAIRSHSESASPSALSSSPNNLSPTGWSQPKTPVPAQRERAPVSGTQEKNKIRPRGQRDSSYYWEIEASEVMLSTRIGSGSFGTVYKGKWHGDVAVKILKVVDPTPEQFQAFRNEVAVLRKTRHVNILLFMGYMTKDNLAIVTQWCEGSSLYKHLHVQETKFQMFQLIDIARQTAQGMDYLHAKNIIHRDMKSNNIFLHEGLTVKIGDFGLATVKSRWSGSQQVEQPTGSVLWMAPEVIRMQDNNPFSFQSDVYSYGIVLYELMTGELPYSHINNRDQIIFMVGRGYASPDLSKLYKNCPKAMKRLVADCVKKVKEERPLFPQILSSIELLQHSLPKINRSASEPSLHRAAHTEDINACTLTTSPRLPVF

Data set [2] is described as follows: Solubility at pH 2.7. The class given is physicochemical. Particulars: buffer.
Data set [3] is described as follows: Solubility at pH 7.2. The format is physicochemical. Particulars: buffer. A digest of the protocol: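 Aqueous solubility determined in 0.5× PBS at pH 7.2; reported in µg/mL.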

Converted amounts (≈) assume the structure as drawn. Some results are limits rather than exact numbers.

`CNC(=O)c1cncc(Oc2ccc(NC(=O)Nc3ccc(Cl)c(C(F)(F)F)c3)cc2)c1`: the half-inhibitory concentration (IC50) in data set [1] worked out at 50 nM.

Take `COc1ccc(C(F)(F)F)cc1NC(=O)Nc1ccc(Oc2cccc(C(=O)Nc3ccc(N(C)C)cc3)c2)cc1`: 410 nM corresponded to half-maximal inhibition in data set [1] (IC50). The same measure, in the same setting: to `CC(C)(C)c1cc(NC(=O)Nc2ccc(Oc3cccc(C(=O)NCc4ccccc4)c3)cc2)no1` belongs 460 nM. As to `O=C(Nc1ccc(Oc2ccnc(C(=O)NCCN3CCOCC3)c2)cc1)Nc1ccc(Br)c(C(F)(F)F)c1`, the figures for the solubility in data set [2] and in data set [3] were 39 µg/mL (≈ 64.1 µM) and no more than 5 µg/mL, respectively. In data set [1], this molecule returned an IC50 of 60 nM. For `CC(C)NC(=O)c1cc(Oc2ccc(NC(=O)Nc3ccc(Cl)c(C(F)(F)F)c3)cc2)ccn1`, it took 2300 nM to reach half-maximal inhibition in data set [1] (IC50). Turning to `CNC(=O)c1cc(Oc2ccc(NC(=O)Nc3cc(C(F)(F)F)ccc3OC)cc2)ccn1`, in data set [1], 53 nM corresponded to half-maximal inhibition (IC50). Same read-out and setting: to `CNC(=O)c1cccc(Oc2ccc(NC(=O)Nc3cc(C(F)(F)F)ccc3OC)cc2)c1` belongs 130 nM.

On to `CNC(=O)c1cccc(Oc2ccc(NC(=O)Nc3ccc(Cl)c(C(F)(F)F)c3)cc2)c1`, for which half-maximal inhibition in data set [1] (IC50) was put at 130 nM. For `O=C(Nc1ccc(Oc2cncc(C(=O)NCCN3CCOCC3)c2)cc1)Nc1ccc(Cl)c(C(F)(F)F)c1`, the values for the solubility in data set [2] and in data set [3] were 36 µg/mL (≈ 63.8 µM) and no more than 5 µg/mL, respectively. Further, the IC50 in data set [1] was 140 nM. Take `COc1ccc(NC(=O)c2cccc(Oc3ccc(NC(=O)Nc4cc(C(F)(F)F)ccc4OC)cc3)c2)cn1`: in data set [1], the IC50 worked out at 150 nM. In data set [1], `CCNC(=O)c1cc(Oc2ccc(NC(=O)Nc3cc(C(F)(F)F)ccc3OC)cc2)ccn1` showed an IC50 of 460 nM. The same measure, in the same setting: the value for `O=C(Nc1ccc(Oc2cccc(C(=O)Nc3cccnc3)c2)cc1)Nc1ccc(Cl)c(C(F)(F)F)c1` was 44 nM; that for `CN(C)C(=O)c1cc(Oc2ccc(NC(=O)Nc3ccc(Br)c(C(F)(F)F)c3)cc2)ccn1` was 170 nM. Same read-out and setting: to `CCNC(=O)c1cccc(Oc2ccc(NC(=O)Nc3cc(C(C)(C)C)on3)cc2)c1` belongs 130 nM; to `CN(C)C(=O)c1cc(Oc2ccc(NC(=O)Nc3ccc(Cl)c(C(F)(F)F)c3)cc2)ccn1`, 300 nM; to `O=C(Nc1ccc(Oc2cccc(C(=O)NCCN3CCOCC3)c2)cc1)Nc1ccc(Cl)c(C(F)(F)F)c1`, 70 nM. As to `O=C(Nc1ccc(Oc2cccc(C(=O)NCCNc3ccccc3)c2)cc1)Nc1ccc(Cl)c(C(F)(F)F)c1`, the IC50 in data set [1] worked out at 160 nM. As for `O=C(Nc1ccc(Oc2ccnc(C(=O)NCCN3CCOCC3)c2)cc1)Nc1ccc(Cl)c(C(F)(F)F)c1`, the solubility in data set [2] is 141 µg/mL (≈ 250 µM); in data set [3] it was no more than 5 µg/mL. The IC50 in data set [1] stood at 73 nM. In data set [1], `COc1ccc(C(F)(F)F)cc1NC(=O)Nc1ccc(Oc2ccnc(C(=O)N(C)C)c2)cc1` showed a 50% inhibitory concentration (IC50) of 330 nM.

In data set [1], `COc1ccc(C(F)(F)F)cc1NC(=O)Nc1ccc(Oc2cccc(C(=O)Nc3ccc(N4CCOCC4)cc3)c2)cc1` displayed an IC50 of 210 nM. On the same count and under the same terms, the value for `CNC(=O)c1cccc(Oc2ccc(NC(=O)Nc3cc(C(C)(C)C)on3)cc2)c1` was 120 nM; that for `CC(C)(C)c1cc(NC(=O)Nc2ccc(Oc3ccncc3)cc2)no1` was 230 nM; that for `COc1ccncc1NC(=O)c1cccc(Oc2ccc(NC(=O)Nc3ccc(Cl)c(C(F)(F)F)c3)cc2)c1` was 130 nM. In data set [1], `CC(C)(C)c1cc(NC(=O)Nc2ccc(Oc3cccc(C(=O)Nc4cccnc4)c3)cc2)no1` displayed a concentration for half-maximal inhibition (IC50) of 68 nM.

`O=C(Nc1ccc(Oc2cccc(C(=O)NCCN3CCCCC3)c2)cc1)Nc1ccc(Cl)c(C(F)(F)F)c1` displayed an IC50 in data set [1] of 82 nM. As to `COc1ccc(C(F)(F)F)cc1NC(=O)Nc1ccc(Oc2cncc(C(=O)NCCN(C)C)c2)cc1`, the solubility came to 129 µg/mL (≈ 249 µM) in data set [2] and 41 µg/mL (≈ 79.2 µM) in data set [3]. In data set [1], this molecule showed a half-maximal inhibitory concentration (IC50) of 100 nM. Take `CCNC(=O)c1cc(Oc2ccc(NC(=O)Nc3ccc(Br)c(C(F)(F)F)c3)cc2)ccn1`: the concentration for half-maximal inhibition (IC50) in data set [1] is 27 nM. Same read-out and setting: to `CC(C)(C)c1cc(NC(=O)Nc2ccc(Oc3cccc(C(=O)Nc4ccccc4)c3)cc2)no1` belongs 370 nM; to `CCNC(=O)c1cc(Oc2ccc(NC(=O)Nc3ccc(Cl)c(C(F)(F)F)c3)cc2)ccn1`, 26 nM; to `COc1ccc(C(F)(F)F)cc1NC(=O)Nc1ccc(Oc2ccnc(C(=O)NCC(C)C)c2)cc1`, 500 nM.

For the molecule `CNC(=O)c1cc(Oc2ccc(NC(=O)Nc3ccc(Br)c(C(F)(F)F)c3)cc2)ccn1`, the midpoint of inhibition in data set [1], the IC50, lay at 6 nM. Molecule `COc1ccc(C(F)(F)F)cc1NC(=O)Nc1ccc(Oc2cncc(C(=O)NCCN3CCOCC3)c2)cc1` displayed a half-maximal inhibitory concentration (IC50) in data set [1] of 63 nM. For `COCCNC(=O)c1cccc(Oc2ccc(NC(=O)Nc3ccc(Cl)c(C(F)(F)F)c3)cc2)c1`, the half-maximal inhibitory concentration (IC50) in data set [1] is 110 nM. For the molecule `CNC(=O)c1cncc(Oc2ccc(NC(=O)Nc3cc(C(F)(F)F)ccc3OC)cc2)c1`, the solubility in data set [2] and in data set [3] was no more than 4 µg/mL in each case. The IC50 in data set [1] is 61 nM. Take `CCCNC(=O)c1cccc(Oc2ccc(NC(=O)Nc3cc(C(C)(C)C)on3)cc2)c1`: it took 140 nM to reach half-maximal inhibition in data set [1] (IC50). In data set [1], `CNC(=O)c1cc(Oc2ccc(NC(=O)Nc3cc(C(C)(C)C)on3)cc2)ccn1` came in with a half-inhibitory concentration (IC50) of 38 nM. Still for that read-out and setting: the value for `COc1ccc(C(F)(F)F)cc1NC(=O)Nc1ccc(Oc2cccc(C(=O)Nc3cccnc3)c2)cc1` was 100 nM. Regarding `O=C(Nc1ccc(Oc2cccc(C(=O)Nc3ccc(N4CCOCC4)cc3)c2)cc1)Nc1ccc(Cl)c(C(F)(F)F)c1`, in data set [1], the half-inhibitory concentration (IC50) was 160 nM. Same read-out and setting: the value for `CCC1CCCN1CNC(=O)c1cccc(Oc2ccc(NC(=O)Nc3ccc(Cl)c(C(F)(F)F)c3)cc2)c1` (configuration not stated) was 270 nM; that for `CN(C)C(=O)c1cccc(Oc2ccc(NC(=O)Nc3cc(C(C)(C)C)on3)cc2)c1` was 5800 nM. `CN(C)c1ccc(NC(=O)c2cccc(Oc3ccc(NC(=O)Nc4ccc(Cl)c(C(F)(F)F)c4)cc3)c2)cc1` registered an IC50 in data set [1] of 230 nM. On the same count and under the same terms, to `CC(C)(C)c1cc(NC(=O)Nc2ccc(Oc3ccccc3)cc2)no1` belongs 1100 nM.

By IC50 is commonly meant the concentration that inhibits the measured activity by half. The solubility is the dissolved amount per volume that the medium holds. A high value points to a readily soluble substance.
